Screening results (PubChem)
Shown are actives, neighbours in structure and some others; about 4.9% of the full set was active somewhere.
NF-kB neuron act: compounds increasing NF-kB expression in human neuronal cells. NF-kB reporter expression; hits give high values. fold change at 12.5 µM. 190,000 compounds, 1.6% hits. AID 1239; in the data active = fold change above about 3.3
STAT1 act-1: STAT1 signaling activation; NIH 3T3 STAT1-luciferase reporter, IFN-gamma, luminescence; 100% = IFN-gamma alone, no compound; activation (% of control), % at 5.5 µM; 200,000 compounds, 2.6% hits;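 active = activation above the screen-wide mean activation plus 3 SD, cut at about 130% in these data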
STAT3 inh: reduces IL-6 driven STAT3 reporter signal; AID 862; inhibition, % at 5.5 µM; 190,000 compounds, 0.89% hits; U3A cells, IL-6 STAT3-luciferase reporter, luminescence; host cell line lacks STAT1;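 active = inhibition above the mean inhibition across all screened compounds plus 3 SD, cut at about 44% in these data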
APP 5'UTR act: APP 5'UTR luciferase reporter activation; SH-SY5Y APP 5'UTR luciferase reporter, luminescence; zero percent = DMSO vehicle wells; activation, % at 2 µM; 190,000 compounds, 1% hits; AID 1276;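 active = activation above a set limit, based on mean plus 3 SD of controls, cut at about 140% in these data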
STAT1 blocker: reduces IFN-gamma driven STAT1 reporter signal; 200,000 compounds, 0.35% hits; NIH 3T3 STAT1-luciferase reporter, luminescence; inhibition, % at 5.5 µM;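 active = inhibition above a set limit, the mean inhibition across all tested compounds plus 3 SD, cut at about 34% in these data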
STAT3 act-1: activators of IL-6 induced STAT3 signaling. U3A cells, IL-6 STAT3-luciferase reporter, luminescence; 100% = signal with IL-6 EC80 alone. activation (% of control), % at 5.6 µM. AID 871. 190,000 compounds, 0.91% hits;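 active = activation above the screen-wide mean of compound activation plus 3 SD, cut at about 130% in these data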
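system = STAT3-luciferase reporter U3A cells | reagent = IL-6 stimulus at 33 ng/mL final | timing = 1 h compound pre-exposure, 6 h IL-6 stimulation, 37 °C | measured by = luminescence | evaluation = % activation versus median of IL-6-stimulated wells | control set = IL-6-only wells as 100% reference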
STAT3 act-2: STAT3 activation, confirmation assay | shares compounds with STAT3 act-1 | U3A STAT3-luciferase reporter, IL-6 potentiation, luminescence; U3A cells lack STAT1; 100 means same as IL-6 alone | potentiation (% of control), % at 5.7 µM | 1,200 compounds, 64% hits;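 active = percent activation of the STAT3 luciferase reporter above a set limit taken from the earlier primary screen, cut at about 130% in these data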
NFkB act 2: NF-kappaB activation in STAT3 activator counter-screen | human cells, NF-kappaB reporter activation | activation (% of control), % at 5.7 µM | 1,200 compounds, 11% hits | shares compounds with STAT3 act-1; in the data active = activation above about 120%;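 note: reporter induced by TNF-alpha stimulation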
STAT1 act-2: activates STAT1, counter-screen to STAT3 activators; shares compounds with STAT3 act-1; 1,200 compounds, 13% hits; AID 1318; activation (% of control), % at 5.7 µM; NIH 3T3 STAT1-luciferase reporter, IFN-gamma, luminescence;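 active = activation above the solvent-only control well mean plus 3 SD, set per screening run, cut at about 120% in these data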
Of the large screens only hits and unclear results are named; the others gave an inactive call (follow-up assays come after a bar, where shown).

CN1c2ccsc2C(O)=C(C(=S)Nc2ccc(F)c(Cl)c2)S1(=O)=O	STAT3 act-1 142 | STAT3 act-2 inactive | NFkB act 2 inactive | STAT1 act-2 inactive
O=C(Cc1ccccc1)c1nc2ccccc2s1	STAT3 act-1 142.7 | STAT3 act-2 164.3 | NFkB act 2 127.8 | STAT1 act-2 127.7
NC(=O)NC(=O)COC(=O)[C@H](Cc1ccccc1)NC(=O)c1cccs1	none
Cn1c(C(C#N)C(=O)c2ccco2)nc2ccccc21 (stereo not drawn)	STAT3 act-1 136 | STAT3 act-2 136 | NFkB act 2 inactive | STAT1 act-2 124
CCOC(=O)c1[nH]c2ccccc2c1NC(=O)CC(C)(C)C	STAT3 act-1 164.1 | STAT3 act-2 158.7 | NFkB act 2 inactive | STAT1 act-2 inactive
O=C(COC(=O)c1cncc(Br)c1)NC1CCCCCC1	none
COc1cc(-n2c(=O)c3ccccc3n(CC(=O)c3ccc(F)cc3)c2=O)cc(OC)c1OC	none
NC(=O)C1CCN(CC(=O)NC(=O)NC2CCCC2)CC1	none
CCC(C)NCCCCOc1ccc(C)cc1[N+](=O)[O-] (stereo not drawn)	none
CCn1c(=O)c(C(=O)Nc2ccccc2C)c(O)c2ccccc21	STAT3 act-1 139.5 | STAT3 act-2 141.2 | NFkB act 2 inactive | STAT1 act-2 inactive
Cc1[nH]n(-c2ccccc2)c(=O)c1/C=C1/C=c2ccccc2=N1	STAT3 act-1 156 | STAT3 act-2 170 | NFkB act 2 inactive | STAT1 act-2 inactive
CCOc1ccccc1NC(=S)NCC1CCCO1 (stereo not drawn)	none
COc1ccc(OC)c(S(=O)(=O)n2nnc3cc(Cl)ccc32)c1	none
Cc1ccc(Nc2nc(-c3sc(NC(=O)c4cccc(Cl)c4)nc3C)cs2)cc1	STAT3 act-1 156.3 | STAT3 act-2 inactive | NFkB act 2 inactive | STAT1 act-2 inactive
CN(Cc1cc(=O)[nH]c2ccccc12)C(=O)c1ccccc1	STAT3 act-1 136 | STAT3 act-2 inactive | NFkB act 2 inactive | STAT1 act-2 inactive
O=C(c1ccc(C(F)(F)F)cc1)C1CCCN(C(=O)CCN2CCCO2)C1 (stereo not drawn)	none
CCn1cnc2cc(NCc3cccs3)ccc21	none
Cn1c(CNc2ccccc2O)nc2ccccc21	STAT3 act-1 159 | STAT3 act-2 179 | NFkB act 2 inactive | STAT1 act-2 inactive
CC(=O)NC(=S)Nc1ccc(S(=O)(=O)Nc2nc(C)cc(C)n2)cc1	none
Cc1cc(NC(=O)CCl)n(-c2nc3ccccc3s2)n1	STAT3 act-1 151 | STAT3 act-2 146 | NFkB act 2 inactive | STAT1 act-2 inactive
CC(NC(=O)c1sc2ccccc2c1Cl)C1CCCO1 (stereo not drawn)	none
O=C(Cn1c(=O)sc2ccccc21)Nc1ccc(O)cc1	none
CC1=NC(=O)C(N=Nc2cccc(O)c2)N1c1ccccc1 (stereo not drawn)	NF-kB neuron act 4.2, STAT3 act-1 185 | STAT3 act-2 187 | NFkB act 2 inactive | STAT1 act-2 inactive
Cc1ccc(Cl)cc1NC(=S)NCCCSC1CCCCC1	none
O=c1cc(-c2ccccc2)nc2n1Cc1ccccc1-2	STAT3 act-1 155 | STAT3 act-2 133 | NFkB act 2 inactive | STAT1 act-2 inactive
COc1ccccc1C(=O)Nc1cc(Cl)ccc1O	STAT3 act-1 151 | STAT3 act-2 162 | NFkB act 2 inactive | STAT1 act-2 inactive
CN1CCN(CCCNC(=O)c2cc3c(-c4ccc(Cl)cc4)nn(C)c3s2)CC1	STAT3 act-1 173.4 | STAT3 act-2 149.4 | NFkB act 2 inactive | STAT1 act-2 inactive
OCCC1CN(Cc2ccccc2OC2CCCC2)CCN1Cc1ccsc1 (stereo not drawn)	none
O=C(COC(=O)Cc1ccsc1)Nc1ccc(Cl)c(S(=O)(=O)N2CCOCC2)c1	none
O=C(c1cccn(Cc2ccc(Cl)c(Cl)c2)c1=O)N1CCOCC1	none
CCN(CC)C(=O)CSC1=Nc2ccccc2C2=NC(Cc3c[nH]c4ccccc34)C(=O)N12 (stereo not drawn)	STAT3 act-1 137.2 | STAT3 act-2 135.4 | NFkB act 2 inactive | STAT1 act-2 inactive
COc1cc(-c2nnc(COC(=O)CSc3cc(C)c4ccccc4n3)o2)cc(OC)c1OC	none
O=C(O)c1ccc2c(c1)C(=O)N(N1C(=O)c3ccccc3C1=O)C2=O	none
CCC(C)C(=O)Nc1nc(C)c(-c2csc(Nc3ccc(Cl)cc3)n2)s1 (stereo not drawn)	STAT3 act-1 138.8 | STAT3 act-2 inactive | NFkB act 2 inactive | STAT1 act-2 inactive
Cc1ccccc1N1CCN(Cc2c[nH]c3ccccc23)CC1	STAT3 act-1 143 | STAT3 act-2 137 | NFkB act 2 inactive | STAT1 act-2 inactive
CCS(=O)(=O)N1Cc2ccccc2CC1C(=O)Nc1nc2c(C)cccc2s1 (stereo not drawn)	none
COc1cc2ncnc(NCCc3ccccc3)c2cc1OC	none
O=c1c2ccc([N+](=O)[O-])c3cccc(c32)c2nc3ccccc3n12	STAT3 act-1 147.9 | STAT3 act-2 149.8 | NFkB act 2 inactive | STAT1 act-2 inactive
CC1CCCC(NC(=O)COC(=O)CCSc2ccccc2)C1C (stereo not drawn)	none
CCOC(=O)c1sc(NCc2ccco2)c(-c2nc3ccccc3s2)c1N	STAT3 act-1 157.9 | STAT3 act-2 135.7 | NFkB act 2 inactive | STAT1 act-2 inactive
O=C(Nc1cccc(S(=O)(=O)N2CCCCC2)c1)c1ccc(S(=O)(=O)C(F)F)cc1	none
Cc1cccc(CS(=O)(=O)Cc2ccc(C(=O)NCc3cccs3)o2)c1	none
CSc1ncccc1C(=O)OCc1ccc(C#N)cc1	none
Cc1nc2cc(-c3ccc(Cl)cc3)nn2c(NCCN(C)C)c1C	STAT3 act-1 150.7 | STAT3 act-2 183.2 | NFkB act 2 inactive | STAT1 act-2 120.5
Cc1ccc(NC(=O)c2cc(N3CCOCC3)nc3ccccc23)cc1	STAT3 act-1 153.4 | STAT3 act-2 146.0 | NFkB act 2 inactive | STAT1 act-2 inactive
CCn1c(C)nc2cc(C(=O)NNS(=O)(=O)c3ccccc3F)ccc21	none
COc1ccc(Nc2nc(-c3cccc([N+](=O)[O-])c3)nc3ccccc23)cc1	none
COc1ccccc1C(=O)Nc1cc2cc(Br)ccc2oc1=O	STAT3 act-1 137 | STAT3 act-2 138 | NFkB act 2 inactive | STAT1 act-2 134
CCc1nnc(NC(=O)c2ccc(-c3ccc(F)cc3)o2)s1	none
Cc1ccc(-c2nc3ccccc3n3nnnc23)cc1	STAT3 act-1 173.9 | STAT3 act-2 185.2 | NFkB act 2 131.3 | STAT1 act-2 148.2
